Assay results taken from ChEMBL document CHEMBL1126740, “(S)- and (R)-8-(di-n-propylamino)-6,7,8,9-tetrahydro-3H-benz[e]indole-1-carbaldehyde: a new class of orally active 5-HT1A-receptor agonists” (J Med Chem, 1993).
pKi: −log10 of the molar value. Activity calls are given as the source filed them. The calls are words filed in the database; no cut-off is given here.

What was measured:
[1] = tested on: Rattus norvegicus; assay: In vivo evaluation for DOPA accumulation in the hemispheres in male rats at highest test dose of 50 uM/Kg (sc); inactive; assay type: functional, organism-based
In short: (§1)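 Male Sprague-Dawley rats were pretreated with reserpine 5 mg/kg sc 18 h before dosing. DOPA and 5-HTP in limbic system, striatum and hemispheres were measured by HPLC with electrochemical detection. Dose-response curves used 4–6 dose levels (n = 4) for each region; ED50 was estimated graphically. Partial responses are given as the maximal % reduction at the highest dose tested.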

[2] = tested on: Rattus norvegicus; assay: In vivo evaluation for 5-HTP accumulation in the hemispheres in male rats (sc); assay type: functional; in short: as §1
[3] = tested on: Rattus norvegicus; assay: In vivo evaluation for 5-HTP accumulation in the limbic system in male rats (sc); assay type: functional; in short: as §1
[4] = organism: Rattus norvegicus; assay: Compound was tested for 5-HT behavioral response in reserpine pretreated rats; +5HT syndrome; assay type: functional, organism-based
In short: (§2)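 Male Sprague-Dawley rats (200–300 g) were given reserpine 5 mg/kg sc 18 h before testing, then the test drug sc in the neck (n = 4). Motor activity was recorded by photocells for 30 min, with gross behaviour observed throughout. 5-HT syndrome: flat body posture, extended limbs, reciprocal forepaw treading. DA response: locomotion and stereotypies.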

[5] = tested on: Rattus norvegicus; assay: In vivo evaluation for 5-HTP accumulation in the corpus striatum in male rats (sc); assay type: functional; in short: as §1
[6] = biological target: D(2) dopamine receptor (Rattus norvegicus, UniProt P61169); assay: Displacement of [3H]spiperone from dopamine receptor D2
In short: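 Rat striatal membranes in 50 mM potassium phosphate buffer (3 mg original tissue) incubated with 0.5 nM [3H]spiperone for 10 min at 37 °C. Nonspecific binding was defined with 10 μM 6,7-ADTN. Ki was calculated by Cheng–Prusoff; triplicates, 3–7 experiments.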

[7] = tested on: Rattus norvegicus; assay: In vivo evaluation for DOPA accumulation in the limbic system in male rats at highest test dose of 50 uM/Kg (sc); inactive; assay type: functional, organism-based; in short: as §1
[8] = tested on: Rattus norvegicus; assay: In vivo evaluation for DOPA accumulation in the corpus striatum in male rats at highest test dose of 50 uM/Kg (sc); inactive; assay type: functional, organism-based; in short: as §1
[9] = biological target: D(2) dopamine receptor (Homo sapiens, UniProt P14416); assay: In vitro binding affinity against dopamine receptor D2 using [3H]raclopride as radioligand in CHO cells (sc); assay type: cell-based, Cricetulus griseus
[10] = Time taken to reach the maximum concentration of compound at 2 uM/dg administered intravenously; assay type: ADME, organism-based; conditions: in vivo, iv
In short: (§3)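 Male Sprague-Dawley rats (300 g) with arterial catheters were dosed 24 h after surgery; orally dosed rats were starved 18 h beforehand. Blood was sampled at intervals up to 12 h and analysed by HPLC with fluorescence detection (ex 285, em 365) or by GC/MS. Cmax is in pmol/mL and tmax in min, mean ± SEM, n = 4–6.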

[11] = Maximum concentration of the drug at 10 umol/dg administered perorally; assay type: ADME, organism-based; design: route oral; conditions: in vivo, po; in short: as §3
[12] = biological target: T1, 5-hydroxytryptamine receptor 1A (Rattus norvegicus, UniProt P19327); assay: In vitro binding affinity against 5-hydroxytryptamine 1A receptor using [3H]8-OH-DPAT
T1 sequence (P19327 whole entry): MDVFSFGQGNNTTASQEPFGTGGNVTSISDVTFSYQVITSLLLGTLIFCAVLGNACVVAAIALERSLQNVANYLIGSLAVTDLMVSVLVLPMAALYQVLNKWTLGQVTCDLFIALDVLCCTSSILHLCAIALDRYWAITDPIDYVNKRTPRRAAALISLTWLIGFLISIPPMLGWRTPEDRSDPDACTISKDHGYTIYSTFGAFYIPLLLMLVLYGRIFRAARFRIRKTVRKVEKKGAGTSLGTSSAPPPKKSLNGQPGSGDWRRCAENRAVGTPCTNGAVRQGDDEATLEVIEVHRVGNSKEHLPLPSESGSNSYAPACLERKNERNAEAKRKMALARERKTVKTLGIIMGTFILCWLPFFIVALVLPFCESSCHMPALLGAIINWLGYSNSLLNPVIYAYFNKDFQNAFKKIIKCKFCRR
In short: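 Rat whole-brain membranes (brainstem and cerebellum removed) in 50 mM Tris pH 8.0 containing NaCl, CaCl2, MgCl2 and 10 μM pargyline, 10 mg tissue per tube. Nonspecific binding was defined with 10 μM 5-HT. IC50 was taken by semi-log linear regression and Ki by Cheng–Prusoff; triplicates.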

[13] = Bioavailability in rat; assay type: ADME, organism-based; conditions: in vivo
In short: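 Blood was drawn at intervals up to 12 h and assayed by HPLC-fluorescence or GC/MS against spiked blank-blood standards. F is the ratio of oral to intravenous areas under the blood concentration-time curves; n = 4–6.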

[14] = tested on: Rattus norvegicus; assay: In vivo evaluation for DOPA accumulation in the hemispheres in male rats at highest test dose; inactive; assay type: functional, organism-based; in short: as §1
[15] = Area under curve at 10 uM/dg administered perorally; assay type: ADME; conditions: po
In short: (§4)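 Male Sprague-Dawley rats (300 g) carrying arterial catheters, used 24 h after surgery; animals dosed orally were starved 18 h beforehand. Blood was sampled at intervals up to 12 h after dosing. Drug levels were measured by HPLC with fluorescence detection (ex 285, em 365) or by GC/MS, calibrated against spiked blank blood. AUC was taken from concentration-time curves; n = 4–6.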

[16] = Maximum concentration of the drug at 2 umol/dg administered intravenously; assay type: ADME, organism-based; design: route intravenous; conditions: in vivo, iv; in short: as §3
[17] = tested on: Rattus norvegicus; assay: In vivo evaluation for 5-HTP accumulation in the limbic system in male rats (po); assay type: functional; in short: as §1
[18] = Half life of compound at 2 uM/dg administered intravenously; assay type: ADME, organism-based; conditions: in vivo, iv; in short: as §4
[19] = biological target: T2, 5-hydroxytryptamine receptor 1A (Mus musculus, UniProt Q64264); assay: In vitro binding affinity against 5-hydroxytryptamine 1A receptor using [3H]-8-OH-DPAT as radioligand in CHO cells (sc); assay type: cell-based, Cricetulus griseus
T2 sequence (Q64264 whole entry): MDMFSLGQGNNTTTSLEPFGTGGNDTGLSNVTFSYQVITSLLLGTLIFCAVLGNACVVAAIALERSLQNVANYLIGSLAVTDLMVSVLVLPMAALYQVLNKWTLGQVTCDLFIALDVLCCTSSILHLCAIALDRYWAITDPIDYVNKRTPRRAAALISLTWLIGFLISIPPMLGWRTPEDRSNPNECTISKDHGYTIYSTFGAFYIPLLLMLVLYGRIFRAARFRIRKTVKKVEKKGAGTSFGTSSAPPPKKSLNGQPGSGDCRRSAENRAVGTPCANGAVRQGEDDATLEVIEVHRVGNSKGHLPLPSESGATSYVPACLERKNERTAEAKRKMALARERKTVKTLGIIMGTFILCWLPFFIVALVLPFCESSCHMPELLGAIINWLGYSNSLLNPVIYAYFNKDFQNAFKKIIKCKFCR

[20] = organism: Rattus norvegicus; assay: Maximal reduction in percent (Partial response) of DOPA accumulation rat limbic system at highest test dose; inactive; assay type: functional, organism-based
[21] = Ratio of ED50 values when the compound was administered subcutaneously to that of peroral administration; assay type: ADME
In short: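 Male Sprague-Dawley rats (200–300 g) pretreated with reserpine (5 mg/kg sc, 18 h earlier). Compound given sc or po. 5-HTP accumulation in the limbic system was measured by HPLC with electrochemical detection. ED50 values came from dose-response curves of 4–6 dose levels (n = 4), and the sc ED50 was divided by the po ED50.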

[22] = organism: Rattus norvegicus; assay: Maximal reduction in percent (Partial response) of DOPA accumulation rat hemispheres at highest test dose; inactive; assay type: functional, organism-based; in short: as §1
[23] = tested on: Rattus norvegicus; assay: In vivo evaluation for 5-HTP accumulation in the corpus striatum in male rats (po); assay type: functional; in short: as §1
[24] = Area under curve at 2 uM/dg administered intravenously; assay type: ADME; conditions: iv; in short: as §4
[25] = organism: Rattus norvegicus; assay: Maximal reduction in percent (Partial response) of DOPA accumulation rat corpus striatum at highest test dose; inactive; assay type: functional, organism-based; in short: as §1
[26] = tested on: Rattus norvegicus; assay: Maximal reduction in percent (Partial response) of DOPA accumulation rat limbic system at highest test dose of 12.5 uM/Kg (sc); assay type: functional
[27] = tested on: Rattus norvegicus; assay: Maximal reduction in percent (Partial response) of DOPA accumulation rat corpus striatum at highest test dose of 12.5 uM/Kg (sc); assay type: functional; in short: as §1
[28] = tested on: Rattus norvegicus; assay: In vivo evaluation for 5-HTP accumulation in the hemispheres in male rats (po); assay type: functional; in short: as §1
[29] = organism: Rattus norvegicus; assay: Compound was tested for 5HT, Dopamine agonist mediated response in reserpine pretreated rats; mix DA, 5-HT syndrome; assay type: functional, organism-based; in short: as §2
[30] = tested on: Rattus norvegicus; assay: Maximal reduction in percent (Partial response) of DOPA accumulation rat limbic system at highest test dose of […] (sc); assay type: functional
[31] = tested on: Rattus norvegicus; assay: In vivo evaluation for DOPA accumulation in the corpus striatum in male rats (sc); assay type: functional; in short: as §1
[32] = tested on: Rattus norvegicus; assay: In vivo evaluation for DOPA accumulation in the hemispheres in male rats at highest dose tested; inactive; assay type: functional, organism-based; in short: as §1
[33] = tested on: Rattus norvegicus; assay: Maximal reduction in percent (Partial response) of DOPA accumulation rat hemispheres at highest test dose of 4.0 uM/kg (sc); assay type: functional; in short: as §1
[34] = tested on: Rattus norvegicus; assay: In vivo evaluation for DOPA accumulation in the limbic system in male rats (sc); assay type: functional; in short: as §1

Chain of D(2) dopamine receptor (Rattus norvegicus, UniProt P61169) (P61169 whole entry): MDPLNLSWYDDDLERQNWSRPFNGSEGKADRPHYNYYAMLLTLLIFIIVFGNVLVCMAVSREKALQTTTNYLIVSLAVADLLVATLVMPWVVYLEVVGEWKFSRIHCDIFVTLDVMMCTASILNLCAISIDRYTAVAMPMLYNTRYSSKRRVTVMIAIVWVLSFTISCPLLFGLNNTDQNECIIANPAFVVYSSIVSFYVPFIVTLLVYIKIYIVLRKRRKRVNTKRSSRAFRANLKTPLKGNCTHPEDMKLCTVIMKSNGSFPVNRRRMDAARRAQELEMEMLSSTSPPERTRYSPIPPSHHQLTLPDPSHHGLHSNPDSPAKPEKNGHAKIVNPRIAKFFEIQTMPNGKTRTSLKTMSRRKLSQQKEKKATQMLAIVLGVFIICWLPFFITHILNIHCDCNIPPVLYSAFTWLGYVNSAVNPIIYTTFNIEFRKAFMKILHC
Chain of D(2) dopamine receptor (Homo sapiens, UniProt P14416) (P14416 whole entry): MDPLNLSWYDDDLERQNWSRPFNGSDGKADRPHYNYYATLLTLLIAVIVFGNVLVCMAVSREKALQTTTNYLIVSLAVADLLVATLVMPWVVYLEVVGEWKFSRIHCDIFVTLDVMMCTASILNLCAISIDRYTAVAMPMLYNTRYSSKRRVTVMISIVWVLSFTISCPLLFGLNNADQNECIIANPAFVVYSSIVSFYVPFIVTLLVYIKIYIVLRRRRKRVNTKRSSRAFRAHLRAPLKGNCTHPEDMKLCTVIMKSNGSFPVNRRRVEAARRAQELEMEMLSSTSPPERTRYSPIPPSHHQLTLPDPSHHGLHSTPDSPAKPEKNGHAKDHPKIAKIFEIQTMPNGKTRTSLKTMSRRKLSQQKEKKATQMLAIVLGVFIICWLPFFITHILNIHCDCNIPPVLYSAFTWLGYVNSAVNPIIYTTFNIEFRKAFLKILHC

| SMILES | ED50 [1] | ED50 [2] [µmol/kg] | ED50 [3] [µmol/kg] | Behavioral response [4] | ED50 [5] [µmol/kg] | pKi [6] | ED50 [7] | ED50 [8] | ED50 [31] [µmol/kg] | further results |
| --- | --- | --- | --- | --- | --- | --- | --- | --- | --- | --- |
| CCCN(CCC)[C@@H]1CCc2cccc(O)c2C1 | inactive | 0.05 | 0.036 | Active | 0.047 | 6.08 | inactive | inactive |  |  |
| CCCN(CCC)[C@H]1CCc2ccc3[nH]cc(C(C)=O)c3c2C1 |  | 0.095 | 0.09 | Active | 0.08 | 5.44 |  |  |  | pKi [9]: 6.37; Tmax at 2 µM [10]: 2 min; Cmax [11]: 606 pM ml-1; pKi [12]: 8.70; bioavailability [13]: 72%; ED50 [14]: inactive; AUC [15]: 2224 pM/h/g; Cmax [16]: 849 pM ml-1; ED50 [17]: 0.5 µmol/kg; half-life at 2 µM [18]: 60 min; pKi [19]: 9.70; ED50 [20]: inactive; Ratio [21]: 18; ED50 [22]: inactive; ED50 [23]: 1.1 µmol/kg; AUC [24]: 607 pM/h/g; ED50 [25]: inactive; Reduction [26]: 37%; Reduction [27]: 25%; ED50 [28]: 1.1 µmol/kg |
| CCCN(CCC)[C@H]1CCc2cccc(O)c2C1 | inactive | 0.077 | 0.061 | Active | 0.065 | 5.29 | inactive | inactive |  |  |
| CCCN(CCC)[C@@H]1CCc2ccc3[nH]ccc3c2C1 |  | 0.41 | 0.2 |  | 0.25 | 7.00 |  |  | 0.16 | Behavioral response [29]: Active; Reduction [30]: 37%; ED50 [32]: inactive |
| CN(C)C1CCc2ccc3[nH]ccc3c2C1 (racemic) |  | 0.4 | 0.3 | Active | 0.3 |  |  |  | 0.4 | Reduction [33]: 34%; ED50 [34]: 0.3 µmol/kg |
